Calls of active or inactive are those of the source. The calls are words filed in the database; no cut-off is given here.
Columns and labels:
[1] = molecular target: T1, UDP-3-O-acyl-N-acetylglucosamine deacetylase (Aquifex aeolicus (strain VF5)) (UniProt O67648); assay: Inhibition of Aquifex aeolicus LpxC
T1 sequence (whole entry): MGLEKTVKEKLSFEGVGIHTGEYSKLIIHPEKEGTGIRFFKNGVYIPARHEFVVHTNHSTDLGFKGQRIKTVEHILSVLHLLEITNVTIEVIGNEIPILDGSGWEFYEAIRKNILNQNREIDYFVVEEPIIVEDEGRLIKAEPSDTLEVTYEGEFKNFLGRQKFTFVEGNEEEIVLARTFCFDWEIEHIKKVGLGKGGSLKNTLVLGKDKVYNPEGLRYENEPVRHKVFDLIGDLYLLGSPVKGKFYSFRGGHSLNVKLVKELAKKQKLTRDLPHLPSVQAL

[2] = system: Rhizobium leguminosarum; assay: Inhibition of Rhizobium leguminosarum LpxC at 0.5 uM
[3] = system: Rhizobium leguminosarum; assay: Activity of Rhizobium leguminosarum LpxC
Outline: (§1)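 Wild-type and site-directed mutant LpxC (E. coli, R. leguminosarum) expressed and purified, then assayed by a previously described method. Substrate was UDP-3-O-(R-3-hydroxymyristoyl)-N-acetylglucosamine, varied for Michaelis–Menten analysis. KM and kcat came from data sets pooling multiple independent experiments.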

[4] = system: Rhizobium leguminosarum; assay: Ratio of Kcat to Km of Rhizobium leguminosarum LpxC; outline: as §1
[5] = molecular target: T2, UDP-3-O-acyl-N-acetylglucosamine deacetylase (Escherichia coli K-12) (UniProt P0A725); assay: Inhibition of Escherichia coli LpxC at 4 nM
T2 sequence (whole entry): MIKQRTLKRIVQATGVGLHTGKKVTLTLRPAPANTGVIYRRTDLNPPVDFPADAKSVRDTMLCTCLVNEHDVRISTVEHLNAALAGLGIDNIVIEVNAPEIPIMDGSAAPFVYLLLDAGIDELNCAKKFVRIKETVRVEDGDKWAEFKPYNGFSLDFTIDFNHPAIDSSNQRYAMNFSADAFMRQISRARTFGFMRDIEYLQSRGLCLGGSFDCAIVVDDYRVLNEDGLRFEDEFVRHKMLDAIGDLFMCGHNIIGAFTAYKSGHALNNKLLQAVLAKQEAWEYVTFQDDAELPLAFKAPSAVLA

Activity [1]: Active
inhibition [2]: 50%
Km [3]: 4.8 µM
kcat [3]: 1.7 s⁻¹
kcat/Km [4]: 3.5 10^6/M/s
inhibition [5]: > 75%
Structure (SMILES): C[C@@H](O)[C@H](NC(=O)c1ccc(C#Cc2ccc(CN3CCOCC3)cc2)cc1)C(=O)NO
